Reference: ChEMBL document CHEMBL2157989, “Synthesis and biological evaluation of antibody conjugates of phosphate prodrugs of cytotoxic DNA alkylators for the targeted treatment of cancer” (J Med Chem, 2012)
Converted amounts (≈) assume the structure as drawn.

Experiments:
[1] = Solubility in ethyl acetate at 1.5 mg sonicated for 45 mins followed by centrifugation for 45 mins by UV/Vis spectroscopy; assay type: physicochemical; conditions: 0.75 h
In short: (§1)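 Solid compound (~1.5 mg) in the stated solvent was sonicated 45 min, then centrifuged at 1400g for 45 min. The supernatant concentration was read by UV/vis at 340 nm, using ε = 41500 M⁻¹ cm⁻¹ for the free phenols and 34500 M⁻¹ cm⁻¹ for the phosphate prodrugs (pH 7.0 values).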

[2] = Prodrug activation assessed as enzyme-mediated compound dephosphorylation in presence of bovine liver alkaline phosphatase P7034 at pH 7.4 by HPLC; conditions: cattle, isolated protein
[3] = Solubility in water at 1.5 mg sonicated for 45 mins followed by centrifugation for 45 mins by UV/Vis spectroscopy; assay type: physicochemical; conditions: 0.75 h; in short: as §1
[4] = Prodrug activation assessed as enzyme-mediated compound dephosphorylation in presence of bovine intestinal mucosa alkaline phosphatase P7640 at pH 7.4 by HPLC; conditions: cattle, isolated protein
[5] = Prodrug conversion assessed as 5-(3-(Methyldisulfanyl)propanamido)-N-(2-((9aS)-4-oxo-2,4,9,9atetrahydro- 1H-benzo[e]cyclopropa[c]indole-2-carbonyl)-1H-indol- 5-yl)-1H-indole-2-carboxamide in cyclopropyl by HPLC analysis; assay type: physicochemical
[6] = Prodrug activation assessed as enzyme-mediated compound dephosphorylation in presence of wheat germ acid phosphatase Sigma P3627 at pH 7.4 by HPLC; conditions: isolated protein
[7] = Solubility of the compound in 5% DMA and 95% buffer at pH 7 at 1.5 mg sonicated for 45 mins followed by centrifugation for 45 mins by UV/Vis spectroscopy; assay type: physicochemical
In short: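 For buffers with 5% or less DMA, a 50 mM stock of compound in DMA is diluted 20–100 times into pH 7.0 buffer. It is then sonicated for 45 min and centrifuged at 1400g for 45 min. Supernatant is quantified by UV/vis at 340 nm, with ε of 41500 (DC1–SR₂ compounds) or 34500 M⁻¹ cm⁻¹ (phosphate prodrugs).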

[8] = Solubility in ethanol at 1.5 mg sonicated for 45 mins followed by centrifugation for 45 mins by UV/Vis spectroscopy; assay type: physicochemical; conditions: 0.75 h; in short: as §1
[9] = Stability of the compound in 5 % DMA assessed as cyclopropyl ring formation incubated for 1 yr at room temperature at pH 7 by HPLC analysis; assay type: physicochemical; conditions: buffer, pH 7, 8766 h
In short: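 Phosphate prodrug is stored for one year at room temperature in phosphate buffer containing 5% DMA at pH ~7. Conversion to the ring-closed cyclopropyl form is monitored by HPLC.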

[10] = Solubility in dichloromethane at 1.5 mg sonicated for 45 mins followed by centrifugation for 45 mins by UV/Vis spectroscopy; assay type: physicochemical; conditions: 0.75 h
[11] = Prodrug activation assessed as enzyme-mediated compound dephosphorylation in presence of bovine kidney alkaline phosphatase P4653 at pH 7.4 by HPLC; conditions: cattle, isolated protein
COLO 205 = assay: Cytotoxicity against human COLO205 cells assessed as cell survival after 72 hrs by clonogenic assay; assay type: functional, cell-based; conditions: COLO 205, 72 h
In short: (§2)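 Cells were kept in RPMI 1640 with 10% heat-inactivated FBS at 37 °C and 6% CO₂. They were plated at 1000–5000 cells/well and exposed to 0–3 nM test agent for 72 h. Medium was then replaced and colonies grew for 7–10 days in total after plating. Colonies were fixed and stained with 0.2% crystal violet in 10% formalin/PBS, then counted. Surviving fraction = colonies in treated wells / colonies in control wells; IC₅₀ was taken from this.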

Ramos [12] = assay: Cytotoxicity against human Ramos cells assessed as cell survival after 72 hrs by clonogenic assay; assay type: functional, cell-based; in short: as §2
[13] = Solubility in DMF at 1.5 mg sonicated for 45 mins followed by centrifugation for 45 mins by UV/Vis spectroscopy; assay type: physicochemical; conditions: 0.75 h; in short: as §1
[14] = Solubility in water containing 5% DMSO at 1.5 mg sonicated for 45 mins followed by centrifugation for 45 mins by UV/Vis spectroscopy; assay type: physicochemical; conditions: 0.75 h
[15] = Prodrug conversion assessed as 1 - [ S ] - ( Ch l o r ome t h y l ) - 5 - h y d r o x y - 3 - { { 5 - [ 5 - ( 3 -methyldithiopropionyl)indol-2-yl-carbonyl amino]indole-2-yl}- carbonyl}-1,2-dihydro-3H-benz[e]indole formation in presence of bovine liver alkaline phosphatase at pH 7.4; assay type: physicochemical; conditions: cattle, isolated protein
[16] = Prodrug activation assessed as enzyme-mediated compound dephosphorylation in presence of bovine semen prostatic acid phosphatase P3147 at pH 7.4 by HPLC; conditions: cattle, isolated protein
[17] = Solubility in hexane at 1.5 mg sonicated for 45 mins followed by centrifugation for 45 mins by UV/Vis spectroscopy; assay type: physicochemical; conditions: 0.75 h; in short: as §1
[18] = Prodrug conversion assessed as 1-[S]-(Chloromethyl)-5-hydroxy-3-{{5-[5-(3-methyldithiopropionyl)indol-2-yl-carbonyl amino]indole-2-yl}- carbonyl}-1,2-dihydro-3H-benz[e]indole formation in presence of bovine kidney alkaline phosphatase at pH 7.4; assay type: physicochemical; conditions: cattle, isolated protein
[19] = Prodrug activation assessed as enzyme-mediated compound dephosphorylation in presence of human placenta alkaline phosphatase from P3895 at pH 7.4 by HPLC; conditions: isolated protein
[20] = Prodrug activation assessed as enzyme-mediated compound dephosphorylation in presence of human semen prostatic acid phosphatase P1649 at pH 7.4 by HPLC; conditions: isolated protein
[21] = Solubility in water containing 5% DMA at 1.5 mg sonicated for 45 mins followed by centrifugation for 45 mins by UV/Vis spectroscopy; assay type: physicochemical; conditions: 0.75 h
[22] = Solubility in DMA at 1.5 mg sonicated for 45 mins followed by centrifugation for 45 mins by UV/Vis spectroscopy; assay type: physicochemical; conditions: 0.75 h; in short: as §1
HL-60 = assay: Cytotoxicity against human HL60 cells assessed as cell survival after 72 hrs by clonogenic assay; assay type: functional, cell-based; conditions: HL-60, 72 h; in short: as §2
[23] = Prodrug activation assessed as enzyme-mediated compound dephosphorylation in presence of bovine alkaline phosphatase P8361 at pH 7.4 by HPLC; conditions: cattle, isolated protein
[24] = Solubility in methanol at 1.5 mg sonicated for 45 mins followed by centrifugation for 45 mins by UV/Vis spectroscopy; assay type: physicochemical; conditions: 0.75 h; in short: as §1
[25] = Solubility in toluene at 1.5 mg sonicated for 45 mins followed by centrifugation for 45 mins by UV/Vis spectroscopy; assay type: physicochemical; conditions: 0.75 h; in short: as §1
[26] = Solubility in chloroform at 1.5 mg sonicated for 45 mins followed by centrifugation for 45 mins by UV/Vis spectroscopy; assay type: physicochemical; conditions: 0.75 h; in short: as §1
Ramos [27] = assay: Cytotoxicity against human Ramos cells assessed as cell survival after 72 hrs in presence of bovine alkaline phosphatase by clonogenic assay; assay type: functional, cell-based
In short: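 Clonogenic assay: cells in RPMI 1640 with 10% heat-inactivated FBS were plated at 1000–5000 cells/well. Test agent (0–3 nM) was combined with alkaline phosphatase from bovine liver, and cells were exposed for 72 h. Colonies then grew for 7–10 days after plating and were stained with 0.2% crystal violet in 10% formalin/PBS. Surviving fraction is relative to untreated control wells.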

[28] = Prodrug activation assessed as enzyme-mediated compound dephosphorylation in presence of canine intestine alkaline phosphatase P8639 at pH 7.4 by HPLC; conditions: dog, isolated protein
[29] = Prodrug activation assessed as enzyme-mediated compound dephosphorylation in presence of porcine kidney alkaline phosphatase P4439 at pH 7.4 by HPLC; conditions: pig, isolated protein

Compound | solubility [1] | Drug metabolism [2] | solubility [3] | Drug metabolism [4] | Drug metabolism [5] | Drug metabolism [6] | solubility at 0.75 h [7] [µM] | solubility [8] | Drug degradation [9] [%] | solubility [10] | Drug metabolism [11] | IC50 (COLO 205) [nM] | IC50 (Ramos [12]) [nM] | solubility [13] | solubility [14] | Drug metabolism [15] | Drug metabolism [16] | solubility [17] | Drug metabolism [18] | Drug metabolism [19] | also measured
CSSCCC(=O)Nc1ccc2[nH]c(C(=O)Nc3ccc4[nH]c(C(=O)N5C[C@@H](CCl)c6c5cc(OP(=O)(O)O)c5ccccc65)cc4c3)cc2c1 | Insoluble | Active | Insoluble | Active | Active | Active | 3000 (≈ 2290 µg/mL) | Insoluble | 3 | Insoluble | Active | > 3 | 1.9 | soluble | soluble | Active | Active | Insoluble | Active | Active | Drug metabolism [20]: Active; solubility [21]: soluble; solubility [22]: soluble; IC50 (HL-60): 1.8 nM; Drug metabolism [23]: Active; solubility [24]: Insoluble; solubility [25]: Insoluble; solubility [26]: Insoluble; IC50 (Ramos [27]): 0.08 nM; Drug metabolism [28]: Active; Drug metabolism [29]: Active
CSSC(C)(C)CCC(=O)Nc1ccc2[nH]c(C(=O)Nc3ccc4[nH]c(C(=O)N5C[C@@H](CCl)c6c5cc(OP(=O)(O)O)c5ccccc65)cc4c3)cc2c1 | Insoluble | Active | Insoluble | Active | Active | Active | 2900 (≈ 2340 µg/mL) | Insoluble | 3 | Insoluble | Active | > 3 | 2 | soluble | soluble | Active | Active | Insoluble | Active | Active | Drug metabolism [20]: Active; solubility [21]: soluble; solubility [22]: soluble; IC50 (HL-60): 1.9 nM; Drug metabolism [23]: Active; solubility [24]: Insoluble; solubility [25]: Insoluble; solubility [26]: Insoluble; IC50 (Ramos [27]): 0.09 nM; Drug metabolism [28]: Active; Drug metabolism [29]: Active
